pIC50: −log10 of the molar value.
What was measured:
Endothelin-1 receptor = biological target: T1, Endothelin-1 receptor (Homo sapiens, UniProt P25101); experiment: Binding affinity against human cloned endothelin A receptor expressed in LTK-cells; assay type: cell-based
T1 sequence (P25101 whole entry): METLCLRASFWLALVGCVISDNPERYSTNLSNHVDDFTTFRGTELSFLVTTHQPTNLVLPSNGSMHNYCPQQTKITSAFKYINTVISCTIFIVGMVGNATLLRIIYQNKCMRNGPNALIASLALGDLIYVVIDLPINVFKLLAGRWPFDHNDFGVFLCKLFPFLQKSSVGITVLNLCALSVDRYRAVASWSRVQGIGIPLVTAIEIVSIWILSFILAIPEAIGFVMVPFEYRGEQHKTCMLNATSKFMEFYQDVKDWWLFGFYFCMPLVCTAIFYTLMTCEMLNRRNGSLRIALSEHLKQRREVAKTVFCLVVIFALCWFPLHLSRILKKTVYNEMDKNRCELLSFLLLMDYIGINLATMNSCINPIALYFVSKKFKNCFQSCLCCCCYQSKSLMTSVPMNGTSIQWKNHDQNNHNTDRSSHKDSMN
Method in brief: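 Radioligand binding to cloned human ETA (Ltk⁻ cells) and ETB (CHO-K1 cells) receptors. Selectivity expressed as ETB IC50/ETA IC50.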

[1] = biological target: T2, Endothelin receptor type B (Homo sapiens, UniProt P24530); experiment: Binding affinity against human cloned Endothelin B receptor expressed in CHO-K1 cells; assay type: cell-based
T2 sequence (P24530 whole entry): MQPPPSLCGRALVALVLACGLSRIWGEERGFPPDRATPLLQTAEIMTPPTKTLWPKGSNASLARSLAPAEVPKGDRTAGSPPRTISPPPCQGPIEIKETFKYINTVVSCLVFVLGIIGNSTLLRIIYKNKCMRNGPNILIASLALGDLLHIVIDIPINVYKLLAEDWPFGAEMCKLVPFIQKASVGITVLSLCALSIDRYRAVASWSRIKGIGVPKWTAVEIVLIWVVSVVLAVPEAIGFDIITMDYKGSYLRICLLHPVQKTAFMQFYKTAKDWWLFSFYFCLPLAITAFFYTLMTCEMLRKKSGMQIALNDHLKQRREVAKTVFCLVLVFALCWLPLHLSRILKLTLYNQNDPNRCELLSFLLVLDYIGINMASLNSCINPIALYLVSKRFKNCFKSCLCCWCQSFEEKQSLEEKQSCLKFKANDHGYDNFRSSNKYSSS
Method in brief: (§1)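 Radioligand binding to cloned human ETA (Ltk⁻ cells) and ETB (CHO-K1 cells) receptors. […] Selectivity expressed as ETB IC50/ETA IC50.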

[2] = biological target: Endothelin receptor, ET-A/ET-B (Homo sapiens) (UniProt P24530+P25101); experiment: Selectivity of compound on ET B with respect to ET A receptor; assay type: protein assay; method in brief: as §1
[3] = biological target: T2, Endothelin receptor type B; experiment: Inhibition of Endothelin B receptor mediated (ET-3) release of arachidonic acid from human cloned receptors expressed in CHO-K1 cells; assay type: cell-based
Method in brief: (§2)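 Arachidonic acid release assay. ETA: rabbit renal artery vascular smooth muscle cells stimulated with ET-1. ETB: recombinant human receptors in CHO-K1 cells stimulated with ET-3.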

Rattus norvegicus = experiment: In vivo effect at 10 mg/kg on MABP in anesthetized ganglionic-blocked rats versus ET-1 (0.3 nmol/kg, iv) baseline; assay type: functional
Method in brief: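 Rats dosed orally by gavage at 10 mg/kg. Ganglionic blockade with mecamylamine given 15 min later (baseline MABP 80–90 mmHg). ET-1 challenge (0.3 nmol/kg iv) 15 min after that. Reduction of the peak pressor response, about 5 min post ET-1, scored against vehicle-treated controls.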

[4] = biological target: T2, Endothelin receptor type B; experiment: Inhibition of Endothelin B receptor mediated (ET-3) release of arachidonic acid from human cloned receptors / CHO-K1 cells; In active; assay type: cell-based; method in brief: as §2
[5] = Mean of apparent terminal phase elimination half-life in oral (5 mg/kg) fasted dogs; assay type: ADME, organism-based, Canis lupus familiaris; details: dog, in vivo
Method in brief: (§3)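 Three-way crossover in four male beagles: single 2.5 mg/kg iv dose (fed) or 5 mg/kg oral capsule, fed or fasted. Serial heparinized plasma taken up to 24 h. Drug isolated by reverse-phase SPE, quantified by C18 HPLC with fluorescence (ex 312, em 430 nm), LOQ 10 ng/mL. Noncompartmental analysis. […] AUC by trapezoidal rule extrapolated to infinity. F from dose-normalized po/iv AUC ratio.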

[6] = Absolute oral bioavailability in oral (5 mg/kg) fasted dogs; assay type: ADME, organism-based, Canis lupus familiaris; details: dog, in vivo; method in brief: as §3
[7] = Maximum observed concentration in oral (5 mg/kg) fasted dogs; assay type: ADME, organism-based, Canis lupus familiaris; parameters: dose 5 mg/kg, route oral; details: dog, in vivo; method in brief: as §3
[8] = Area under the concentration-time curve from time zero to infinity after intravenous administration of 2.5 mg/kg in dogs; assay type: ADME, organism-based, Canis lupus familiaris; parameters: dose 2.5 mg/kg, route intravenous; details: dog, in vivo
Method in brief: (§4)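 Four male beagle dogs, fed, single 2.5 mg/kg iv dose within a three-way crossover. Serial heparinized plasma sampled to 24 h. Drug recovered by reverse-phase solid-phase extraction and measured by HPLC with fluorescence detection (ex 312, em 430 nm); LOQ 10 ng/mL.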

[9] = Time to reach maximum observed concentration in oral (5 mg/kg) fed dogs; assay type: ADME, organism-based, Canis lupus familiaris; details: dog, in vivo; method in brief: as §3
[10] = Area under the concentration-time curve from time zero to infinity in oral (5 mg/kg) fed dogs; assay type: ADME, organism-based, Canis lupus familiaris; details: dog, in vivo; method in brief: as §3
[11] = Area under the concentration-time curve from time zero to infinity in oral (5 mg/kg) fasted dogs; assay type: ADME, organism-based, Canis lupus familiaris; details: dog, in vivo; method in brief: as §3
[12] = Maximum observed concentration in oral (5 mg/kg) fed dogs; assay type: ADME, organism-based, Canis lupus familiaris; parameters: dose 5 mg/kg, route oral; details: dog, in vivo; method in brief: as §3
[13] = Absolute oral bioavailability in oral (5 mg/kg) fed dogs; assay type: ADME, organism-based, Canis lupus familiaris; details: dog, in vivo; method in brief: as §3
[14] = Time to reach maximum observed concentration in oral (5 mg/kg) fasted dogs; assay type: ADME, organism-based, Canis lupus familiaris; details: dog, in vivo; method in brief: as §3
[15] = Mean of apparent terminal phase elimination half-life after intravenous administration of 2.5 mg/kg in dogs; assay type: ADME, organism-based, Canis lupus familiaris; parameters: dose 2.5 mg/kg, route intravenous; details: dog, in vivo; method in brief: as §4
[16] = Mean of apparent terminal phase elimination half-life in oral (5 mg/kg) fed dogs; assay type: ADME, organism-based, Canis lupus familiaris; details: dog, in vivo; method in brief: as §3

Row | pIC50 (Endothelin-1 receptor) | pIC50 [1] | pIC50 [3] | Structure (SMILES) | also measured
1 | 9.30 | 6.62 | – | COc1ccc(C2(O)OC(=O)C(c3ccc4c(c3)OCO4)=C2Cc2cc(OC)c(OC)c(OC)c2)cc1C (centres undefined) | Selectivity [2]: 480
2 | – | – | 5.09 | COc1ccc(C(=O)/C(Cc2ccc(NC(C)=O)cc2)=C(\C(=O)O)c2ccc3c(c2)OCO3)cc1 | –
3 | – | – | 7.17 | COc1ccc(C(=O)/C(Cc2cc(OC)c(OC)c(OC)c2)=C(\C(=O)O)c2cc(OC)c3c(c2)OCO3)cc1C | –
4 | – | – | 4.80 | COc1ccc(C(=O)/C(Cc2ccccc2)=C(\C(=O)[O-])c2cc(OC)c3c(c2)OCO3)cc1.[Na+] | Pressor response (Rattus norvegicus): 76%
5 | 9.92 | 6.35 | – | CCOc1cc(CC2=C(c3ccc4c(c3)OCO4)C(=O)OC2(O)c2ccc(OC)cc2)cc(OCC)c1OCC (centres undefined) | Selectivity [2]: 3700
6 | – | 4.57 | – | O=C1OC(O)(c2ccc(Cl)cc2)C(Cc2ccccc2)=C1c1ccc2c(c1)OCO2 (centres undefined) | IC50 [4]: Not Active
7 | – | – | 5.72 | COc1ccc(C(=O)/C(Cc2cc(OC)c(OC)c(OC)c2)=C(\C(=O)[O-])c2ccc3c(c2)OCO3)cc1C.[Na+] | Pressor response (Rattus norvegicus): 53%
8 | 9.30 | 6.59 | – | COc1ccc(C2(O)OC(=O)C(c3cc(OC)c4c(c3)OCO4)=C2Cc2cc(OC)c(OC)c(OC)c2)cc1 (centres undefined) | Selectivity [2]: 520
9 | – | – | – | COc1ccc(C2(O)OC(=O)C(c3ccc4c(c3)OCO4)=C2Cc2cc(OC)c(OC)c(OC)c2)cc1 (centres undefined) [PD-156707] | half-life [5]: 72 min; bioavailability [6]: 67%; Cmax [7]: 1520 ng/mL; AUC(0-inf) [8]: 1500 ng·h/mL; Tmax [9]: 2.5 h; AUC(0-inf) [10]: 590 ng·h/mL; AUC(0-inf) [11]: 2000 ng·h/mL; Cmax [12]: 480 ng/mL; bioavailability [13]: 20%; Tmax [14]: 41.4 min; half-life [15]: 37.2 min; half-life [16]: 114 min
10 | – | – | 4.66 | COc1ccc(C(=O)/C(Cc2ccccc2)=C(\C(=O)[O-])c2ccc3c(c2)OCO3)cc1.C[N+](C)(C)CCO | Pressure response (Rattus norvegicus): 80%
11 | 4.80 | 5.00 | – | COc1ccc(C2(O)OC(=O)C(c3ccc4c(c3)OCO4)=C2Cc2cccc3c2CCc2ccccc2C3=O)cc1 (centres undefined) | –
12 | < 4.60 | < 5.60 | – | O=C1OC(O)(c2ccc(C(=O)O)cc2)C(Cc2ccccc2)=C1c1ccc2c(c1)OCO2 (centres undefined) | –
13 | 8.40 | 5.52 | – | COc1ccc(C2(O)OC(=O)C(c3ccc4c(c3)OCO4)=C2Cc2ccc(S(C)(=O)=O)cc2)cc1 (centres undefined) | –
14 | 6.62 | < 5.60 | – | COc1ccc(C2(O)OC(=O)C(c3cc(OC)ccc3OC)=C2Cc2ccccc2)cc1 (centres undefined) | –

Source: ChEMBL document CHEMBL1129982, “Structure-activity relationships in a series of orally active gamma-hydroxy butenolide endothelin antagonists” (J Med Chem, 1997)
